Experimental data from different studies.
Protocols differ between the studies behind these lines.
Target: Receptor tyrosine-protein kinase erbB-4 (ERBB4, Homo sapiens, UniProt Q15303)

Cc1ccc(NC(=O)c2ccnc(C(F)(F)F)c2)cc1-c1cc(OCCO)nc(N2CCOCC2)c1
remaining binding (binding; competition with immobilised ligand; 1 µM): 99%

C#Cc1cc(-c2cc(Nc3nc(N[C@@H](C)c4ccc(F)cn4)ncc3Cl)n[nH]2)ccc1C=O
inhibition (enzyme activity; inhibitor; 0.2 µM): 54.3%

C=CC(=O)N1CCC[C@@H](n2nc(-c3ccc(Oc4ccccc4)cc3)c3c(N)ncnc32)C1
inhibition (enzyme activity; inhibitor; 1 µM): 100%

CCCCC(=O)Nc1ccc(-c2ccc3ncn(CCC)c(=O)c3c2)cn1
remaining binding (binding; competition with immobilised ligand; 0.5 µM): 100%

COc1c(Cl)cccc1Nc1c(-c2ccncc2OC[C@@H]2COCCO2)[nH]c2c1C(=O)NCC2
inhibition (enzyme activity; inhibitor; radiometric; 1 µM): > 80%

CN1CCN(C(=O)c2ccc(NC(=O)Nc3ccc(N(C)c4ccnc(Nc5ccc(CS(C)(=O)=O)cc5)n4)cc3)cc2)CC1
remaining binding (binding; competition with immobilised ligand; 1 µM): 77%

CC#CC(=O)N1CCC[C@H]1c1nc(-c2ccc(C(=O)Nc3ccccn3)cc2)c2c(N)nccn12
inhibition (enzyme activity; inhibitor; 1 µM): 96%

N#Cc1ccc(NC(=O)Nc2ccccc2)cc1
remaining binding (cell-free assay; competition with immobilised ligand; 25 µM): 100%

C1=C/COCc2cc(ccc2OCCN2CCCC2)Nc2nccc(n2)-c2cccc(c2)COC/1
remaining binding (binding; 0.1 µM): 88%

C#Cc1cnc(Nc2ccnc(CO)c2)nc1Nc1ccccc1S(C)(=O)=NC#N (centres unmarked)
remaining signal (cell-free assay; 1 µM): 86%

COc1ccc2oc(-c3ccc4nc(N)oc4c3)c/c(=N\c3ccccc3NC(=O)CCN)c2c1
remaining binding (binding; 1 µM): 109%
